Assay results taken from ChEMBL document CHEMBL1124344, “5-Piperazinylalkyl-2(3H)-oxazolones with neuroleptic activity” (J Med Chem, 1989).

How the values were obtained:
[1] = tested on: Rattus norvegicus; assay: Activity to evoke catalepsy, after 1 hour of peroral administration in rats; type: functional; conditions: po
How it was run: (§1)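 Rats fasted overnight and given oral doses in arabic gum suspension (10 mL/kg), 1 h before screening or 1 and 5 h before profile testing. Forelegs placed on a horizontal bar 7 cm high, three times at 5-min intervals. Immobility of at least 15 s counts as catalepsy. ED50 is the dose giving catalepsy in 50% of rats, by probit analysis. Parenthetical entries give the maximal dose and percent activity.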

[2] = tested on: Mus musculus; assay: Anticonvulsant activity against tryptamine-induced convulsions, after 1 hour of peroral administration in mouse; type: functional; conditions: po
How it was run: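 Compounds were dosed as bases suspended in arabic gum at 10 mL/kg orally, after an overnight fast, with vehicle controls. Protection meant no bilateral forepaw clonic seizures or head twitches (tryptamine), or no tonic hind-limb extension (the other two). ED50 is the dose protecting 50%, by probit analysis.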

[3] = tested on: Rattus norvegicus; assay: Inhibition against conditioned avoidance response, after 1 hour of peroral administration in rats; type: functional; conditions: po
How it was run: (§2)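 Male rats were trained in a shuttle box to avoid grid-floor shock by crossing compartments during a warning period. Dosing was oral as a gum arabic suspension at 10 mL/kg after an overnight fast. Percent inhibition was computed against a pretraining test. ED50 is the dose giving 50% inhibition.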

[4] = tested on: Rattus norvegicus; assay: Antagonistic activity against apomorphine-induced stereotypy, after 5 hour of peroral administration in rats; type: functional; conditions: po
How it was run: (§3)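 Male rats fasted overnight and given oral doses in arabic gum suspension (10 mL/kg) 1 h, or 1 and 5 h, before challenge. Apomorphine 3 mg/kg iv, with stereotypy observed 20 min later. ED50 is the dose inhibiting stereotypy in 50% of rats, per Janssen's method. Parenthetical entries give the maximal dose and percent activity.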

[5] = tested on: Rattus norvegicus; assay: Antagonistic activity against amphetamine-induced stereotypy, after 1 hour of peroral administration in rats; type: functional; conditions: po
How it was run: (§4)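 Male rats dosed orally (arabic gum suspension, 10 mL/kg, fasted overnight) 1 or 5 h beforehand. Amphetamine 7.5 mg/kg iv, with stereotyped movements scored as present or absent 1 h later. ED50 is the dose inhibiting stereotypy in 50% of rats, by probit analysis. Parenthetical entries give the maximal dose and percent activity.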

[6] = tested on: Mus musculus; assay: Inhibition against apomorphine-induced turning, after 1 hr of peroral administration in mouse; type: functional; conditions: po
How it was run: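 Mice were lesioned unilaterally with intranigrostriatal 6-hydroxydopamine (20 µg). At 7 days, strong contraversive turners 15 min after apomorphine 2 mg/kg ip were selected. A week later they were dosed orally and rechallenged. Fewer than six full rotations in 2 min counted as protection. ED50 is the dose protecting 50%.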

[7] = tested on: Mus musculus; assay: Inhibition against apomorphine-induced climbing, after 5 hour of peroral administration in mouse; type: functional; conditions: po
How it was run: (§5)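 Mice were dosed orally (gum arabic suspension, 10 mL/kg, fasted), then given apomorphine 1 mg/kg sc and placed in cylindrical cages with vertical metal bars. Climbing was scored 0 for four paws on the floor, 1 for forefeet on the wall, 2 for four paws on the wall. ED50 is the dose halving the control score.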

[8] = tested on: Mus musculus; assay: Activity of inclined screen in mouse, after 1 hour of peroral administration in mouse; type: functional; conditions: po
How it was run: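 Male mice dosed orally (arabic gum suspension, 10 mL/kg, fasted overnight) 1 or 5 h before testing. Placed for 1 h on a wire screen bent at 60° to the horizontal. Ataxic or miorelaxed mice slide off. ED50 is the dose at which 50% of mice fall, by probit analysis. Ten animals per dose, with vehicle controls.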

[9] = tested on: Mus musculus; assay: Potentiation against pentobarbital-induced sleeping, after 1 hour of peroral administration in mouse; type: functional; conditions: po
How it was run: (§6)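 Female mice fasted overnight, dosed orally 1 or 5 h beforehand as arabic gum suspension, 10 mL/kg, with vehicle controls. Subhypnotic pentobarbital 10 mg/kg iv; 3 min later placed on back, effect scored as complete loss of righting reflex for at least 15 s. ED50 = dose producing this in 50% of mice, probit analysis.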

[10] = tested on: Mus musculus; assay: Suppression of aggressive behavior, after 5 hour of peroral administration in mouse; type: functional; conditions: po
How it was run: (§7)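 Male mice made aggressive by isolation in individual black cages for about 1 month plus weekly testosterone cyclopentylpropionate 250 mg/kg sc; pairs preselected for attack on a nonisolated male within 15 min. Oral dosing (arabic gum, 10 mL/kg) 1 or 5 h before test, overnight fast. ED50 = dose suppressing aggression in 50% of animals, probit analysis.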

[11] = tested on: Mus musculus; assay: Antagonistic activity against amphetamine-induced hypermotility, after 1 hour of peroral administration in mouse; type: functional; conditions: po
How it was run: (§8)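 Male mice in groups of five, fasted overnight, given oral drug in arabic gum suspension (10 mL/kg) 1 or 5 h ahead. Amphetamine 4 mg/kg ip given 30 min after drug. Ten minutes later locomotion is recorded for 15 min in a photocell actophotometer. ED50 is 50% reduction versus control hypermotility, by probit analysis. Parenthetical entries give the maximal dose and percent activity.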

[12] = tested on: Mus musculus; assay: Inhibition against apomorphine-induced climbing, after 1 hour of peroral administration in mouse; type: functional; conditions: po; how it was run: as §5
[13] = tested on: Mus musculus; assay: Potentiation against pentobarbital-induced sleeping, after 5 hour of peroral administration in mouse; type: functional; conditions: po; how it was run: as §6
[14] = tested on: Rattus norvegicus; assay: Antagonistic activity against amphetamine-induced stereotypy, after 5 hour of peroral administration in rats; type: functional; conditions: po; how it was run: as §4
[15] = tested on: Rattus norvegicus; assay: Inhibition against conditioned avoidance response, after 5 hour of peroral administration in rats; type: functional; conditions: po; how it was run: as §2
[16] = species on record: Rattus norvegicus; assay: Body weight gain, after 2 hour period of conditioned feeding in rats; type: functional
How it was run: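 Female rats (250–280 g) were kept singly on a 22-h food deprivation schedule, with pellets 10–12 a.m. and water always available. After 30–40 days of training they were dosed 1 h before the 2-h feeding and weighed before and after it. Weight gain was expressed as a percentage of the two preceding control days. ED50 is the dose giving 50% reduction.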

[17] = tested on: Rattus norvegicus; assay: Antagonistic activity against apomorphine-induced stereotypy, after 1 hour of peroral administration in rats; type: functional; conditions: po; how it was run: as §3
[18] = tested on: Mus musculus; assay: Contractile activity in skeletal muscles, after 1 hour of peroral administration in mouse; type: functional; conditions: Muscle tissue, po
How it was run: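 Male mice were placed for 1 h on a 60° inclined wire screen just after dosing and 4 h later. In a second test, trained mice hung by the forepaws from a horizontal 1.8 mm wire 15 cm up; normal mice touch it with a hind paw within 2 s and stay ≥1 min. ED50 is the dose making 50% fall. Dosing was oral in gum arabic suspension at 10 mL/kg after an overnight fast.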

[19] = tested on: Mus musculus; assay: Antagonistic activity against amphetamine-induced hypermotility, after 5 hour of peroral administration in mouse; type: functional; conditions: po; how it was run: as §8
[20] = tested on: Mus musculus; assay: Suppression of aggressive behavior, after 1 hour of peroral administration in mouse; type: functional; conditions: po; how it was run: as §7
[21] = tested on: Mus musculus; assay: Inhibition of spontaneous motor activity in mouse, by administering perorally; type: functional; conditions: po
How it was run: (§9)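 Mice fasted overnight, then dosed orally with compound (weighed as base) suspended in arabic gum, 10 mL/kg, with vehicle controls; 1 h pretreatment for screening tests, 1 or 5 h for others. Groups of five; locomotor activity counted 10 min in photocell activity cage, at least two groups per dose. ED50 = dose giving 50% inhibition versus controls, by probit analysis.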

[22] = tested on: Mus musculus; assay: Antagonistic activity against amphetamine-induced Hypermobility in mouse by administering perorally; type: functional; conditions: po; how it was run: as §8
[23] = Lethal dose in mice (LD50) following i.p. dosing; type: toxicity, organism-based; conditions: mouse, in vivo, ip
How it was run: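 Acute toxicity tested in mice by the intraperitoneal route. LD50 is the dose killing 50% of treated mice, computed by Finney probit analysis; values are approximate.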

[24] = tested on: Rattus norvegicus; assay: Activity to evoke catalepsy, after 5 hour of peroral administration in rats; type: functional; conditions: po; how it was run: as §1
[25] = tested on: Mus musculus; assay: Inhibition of spontaneous motor activity, after 1 hour of peroral administration in mouse; type: functional; conditions: po; how it was run: as §9
[26] = tested on: Mus musculus; assay: Inhibition of spontaneous motor activity, after 5 hour of peroral administration in mouse; type: functional; conditions: po; how it was run: as §9

Row | SMILES | ED50 [1] [mg/kg] | ED50 [2] [mg/kg] | ED50 [3] [mg/kg] | ED50 [4] [mg/kg] | ED50 [5] [mg/kg] | ED50 [6] [mg/kg] | ED50 [7] [mg/kg] | ED50 [8] [mg/kg] | ED50 [9] [mg/kg] | ED50 [10] [mg/kg] | ED50 [11] [mg/kg] | ED50 [12] [mg/kg] | ED50 [13] [mg/kg] | ED50 [14] [mg/kg] | ED50 [15] [mg/kg] | ED50 [16] [mg/kg] | ED50 [17] [mg/kg] | ED50 [18] [mg/kg] | ED50 [19] [mg/kg] | ED50 [20] [mg/kg] | other results
1 | CN(C)CCCN1c2ccccc2Sc2ccc(Cl)cc21 [CHLORPROMAZINE] | 10.3 | 3.4 | 6.8 | 41.6 | 19.4 | 4.4 | 2.2 | 5.4 | 3.2 | 3.1 | 4.1 | 2 | 3.3 | 13.6 | 10.3 | 6 | 28.9 | 36.5 | 2.4 | – | –
2 | COc1ccccc1N1CCN(CCCC(=O)c2ccc(F)cc2)CC1 [FLUANISONE] | 18 | 12.5 | 25 | – | 17.8 | 14.7 | 15 | 49 | 20.7 | 20.1 | 16.4 | 5 | – | 50 | 50 | – | 63.2 | 20 | 18 | 6.1 | ED50 [21]: 7.7 mg/kg; ED50 [22]: 16.4 mg/kg; LD50 [23]: 180 mg/kg; ED50 [24]: 13.9 mg/kg
3 | O=C(CCCN1CCC(O)(c2ccc(Cl)cc2)CC1)c1ccc(F)cc1 [HALOPERIDOL] | 15.4 | 1.1 | 0.23 | 1.8 | 0.27 | 0.32 | 0.045 | 6.8 | 7 | 0.29 | 0.12 | 0.12 | 3.1 | 0.39 | 0.32 | 0.3 | 1.1 | – | 0.28 | – | ED50 [25]: 0.16 mg/kg; ED50 [26]: 0.35 mg/kg
4 | O=c1[nH]c(-c2ccc(F)cc2)c(CCN2CCN(c3cc(Cl)cc(Cl)c3)CC2)o1 [LODIPERONE] | – | – | – | 106 | 13.5 | 0.84 | 0.21 | – | – | 8.5 | 1.5 | 0.37 | – | 4.2 | 6.4 | 2.2 | – | 200 | 1.9 | 23.8 | ED50 [21]: 2.7 mg/kg; ED50 [22]: 1.5 mg/kg; ED50 [25]: 2.7 mg/kg; ED50 [26]: 2.5 mg/kg; LD50 [23]: > 2000 mg/kg; ED50 [24]: 24.3 mg/kg
5 | COc1ccccc1N1CCN(CCc2oc(=O)[nH]c2-c2ccc(F)cc2)CC1 [ZOLOPERONE] | 55.6 | 9.8 | 3.5 | 60.7 | 5.3 | 15.9 | 4 | 91 | 41.1 | 4.7 | 4 | 0.42 | 37.3 | 12.4 | 11.6 | 7.1 | 10.4 | – | 15 | 4.7 | ED50 [21]: 4.6 mg/kg; ED50 [22]: 4 mg/kg; ED50 [25]: 4.6 mg/kg; ED50 [26]: 20.3 mg/kg; LD50 [23]: > 2000 mg/kg; ED50 [24]: 21.5 mg/kg
